Among the data in ChEMBL document CHEMBL1135936, “6-[2-(Phosphonomethoxy)alkoxy]pyrimidines with antiviral activity” (J Med Chem, 2002) are Control and EC50 values, retold here.

The subject of experiment [1] is CCRF-CEM. Nature of the experiment: In vitro cytotoxicity against CCRF-CEM T lymphoblastoid cells. It counts as functional, Homo sapiens. Also on record: concentration or dose not given beside the values. In outline:
(§1)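 Cells were grown for 72 h at a constant compound concentration of 10 µM, then counted. Growth inhibition is given relative to cell counts in control cultures grown in medium without compound. Lines: mouse L1210 and L929, human HeLaS3 and CCRF-CEM.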

The test system of experiment [2] is CCRF-CEM. The experiment in a line: Inhibition of Human immunodeficiency virus (HIV) -1 III B strain induced cytopathicity in CEM cell line. The experiment is classed as functional, cell-based. In outline: (§2)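 CEM cells were infected with 100 CCID50 per mL of HIV-1 (IIIB) or HIV-2 (ROD). Cells were seeded into wells containing dilutions of compound and incubated 4 days at 37 °C. CEM giant cell formation was then examined microscopically.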
On the technique in general: Cytopathic effects are the visible damage that an infection or toxin causes in cultured cells.

The test system of experiment [3] is CCRF-CEM. The experiment in a line: Inhibition of Human immunodeficiency virus (HIV)-2 ROD strain induced cytopathicity in CEM cell line. The experiment is classed as functional, cell-based. Summed up: as §2
The subject of experiment [4] is Moloney murine sarcoma virus. The experiment in a line: Inhibition of moloney sarcoma virus (MSV) induced cytopathicity in C3H/3T3 embryo fibroblast cells. It counts as functional, organism-based. Summed up: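 C3H/3T3 murine embryo fibroblasts were seeded in 48-well plates and infected 24 h later with 80 focus-forming units of MSV. MSV stock was prepared from tumours in NMRI mice. Virus adsorbed for 10-120 min at 37 °C, then fresh medium with compound dilutions was added. Transformation was examined microscopically after 6 days.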

Experiment [5] has as its system E6SM. Nature of the experiment: Inhibition of Herpes simplex virus-1, KOS strain induced cytopathicity in E6SM cell line. It counts as functional, cell-based. As to conditions: Homo sapiens. Summed up: (§3)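 Inhibition of virus-induced cytopathicity in confluent cell cultures in 96-well plates inoculated with 100 CCID50 of virus; 1 CCID50 is the virus dose infecting 50% of cultures. EC50 is based on reduction of cytopathicity.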

Experiment [6] relates to E6SM. Nature of the experiment: Inhibition of Herpes simplex virus-2 (G strain) induced cytopathicity in E6SM cell line. It counts as functional, cell-based. As to conditions: Homo sapiens. Summed up: as §3
The test system of experiment [7] is E6SM. Nature of the experiment: Inhibition of thymidine kinase deficient Herpes simplex virus-1 VMW 1837 strain induced cytopathicity in E6SM cell line. It counts as functional, cell-based. As to conditions: Homo sapiens. Summed up: as §3
Experiment [8] deals with Human alphaherpesvirus 3. The experiment in a line: Inhibition of Thymidine kinase deficient (TK-) Varicella-Zoster virus (VZV) 07/1 strain induced cytopathicity n HEL cell line. It counts as functional, organism-based. As to conditions: Human alphaherpesvirus 3, tk-07, HEL. In outline: as §3
The subject of experiment [9] is HEL. Nature of the experiment: Inhibition of Thymidine kinase deficient (TK-) Varicella-Zoster virus (VZV) YS/R strain induced cytopathicity in HEL cell line. The conditions noted are these: Homo sapiens. It counts as functional, cell-based. Summed up:
as §3

In experiment [10] the test system is HEL. The experiment in a line: Inhibition of Varicella-Zoster virus (VZV) OKA strain induced cytopathicity in HEL cell line. As to conditions: Homo sapiens. It counts as functional, cell-based. In outline: as §3
In experiment [11] the test system is HEL. The experiment in a line: Inhibition of Varicella-Zoster virus (VZV) YS strain induced cytopathicity in HEL cell line. The conditions noted are these: Homo sapiens. It counts as functional, cell-based. In outline:
as §3

Experiment [12] has as its system HeLa. Nature of the experiment: In vitro cytotoxicity against human cervix carcinoma HeLa S3 cells. The experiment is classed as functional. Also on record: concentration or dose not given beside the values. In outline: as §1
Experiment [13] has as its system L929. Nature of the experiment: In vitro cytotoxicity against murine L929 cells. The experiment is classed as functional, Mus musculus. Also on record: concentration or dose not given beside the values. Summed up: as §1
In experiment [14] the test system is L1210. Nature of the experiment: In vitro cytotoxicity against L1210 mouse leukemia cells. The experiment is classed as functional. Also on record: concentration or dose not given beside the values. In outline:
as §1

The structures appear in SMILES notation. Converted amounts (≈) assume the structure as drawn.

The term EC50 denotes the concentration that produces a half-maximal response. For `CSc1nc(N)cc(OCCOCP(=O)(O)O)n1`, the Control came out at 87% in experiment [1], 79% in experiment [12], 92% in [13] and 96% in experiment [14]. The EC50 in experiment [2] is 51 µg/mL (≈ 173 µM); in experiment [3], 33 µg/mL (≈ 112 µM); in experiment [4] it was over 40 µg/mL; in [5], over 80 µg/mL; in experiment [6], over 80 µg/mL; in [7], over 80 µg/mL. In addition, the EC50 in experiment [8], in experiment [9], in [10] and in experiment [11] was over 50 µg/mL in each case.
As for `Nc1cc(O)ncn1`, the EC50 in [2] is over 100 µg/mL; in experiment [3], over 100 µg/mL; in experiment [5], over 400 µg/mL; in [6] it was over 400 µg/mL; in experiment [7], over 400 µg/mL; in experiment [8], over 50 µg/mL. The EC50 in experiment [9], in experiment [10] and in [11] was over 50 µg/mL each time.
Take `Nc1nc(O)cc(NC2CC2)n1`: the EC50 was over 100 µg/mL in experiment [2]; over 100 µg/mL in experiment [3]; 133 µg/mL (≈ 800 µM) in [4]; over 400 µg/mL in [5]; over 400 µg/mL in [6]; over 400 µg/mL in experiment [7]. The EC50 in [8], in experiment [9], in experiment [10] and in [11] was over 50 µg/mL throughout.
Consider `Nc1cc(=O)n(CCOCP(=O)(O)O)c(N)n1`, for which the Control in experiment [1] was 95%; in experiment [12], 93%; in [13], 96%; in experiment [14] it was 76%. In addition, the EC50 was 80 µg/mL (≈ 303 µM) in experiment [2]; 25 µg/mL (≈ 94.6 µM) in experiment [3]; 2.92 µg/mL (≈ 11.1 µM) in experiment [4]; 240 µg/mL (≈ 908 µM) in experiment [5]; over 400 µg/mL in [6]; over 400 µg/mL in [7]. For the same compound, the EC50 was over 50 µg/mL in experiment [8], over 50 µg/mL in [9], 32 µg/mL (≈ 121 µM) in experiment [10] and over 50 µg/mL in experiment [11].
Turning to `Cc1cc(OCCOCP(=O)(O)O)nc(N)n1`, the Control in experiment [1] amounted to 95%; in [12] it was 87%; in [13], 85%; in experiment [14], 99%. Also, the EC50 in experiment [2] is over 100 µg/mL; in [3] it was over 100 µg/mL; in [4], 89 µg/mL (≈ 338 µM); in experiment [5], over 400 µg/mL; in experiment [6], over 400 µg/mL; in experiment [7], over 400 µg/mL. Also, the EC50 in experiment [8], in [9], in [10] and in [11] was over 50 µg/mL throughout.
Regarding `Nc1cc(=O)n(CCOCP(=O)(O)O)cn1`, the Control in [1] is 86%; in experiment [12] it was 94%; in experiment [13] it was 90%; in experiment [14], 98%. In addition, the EC50 in experiment [2] is over 100 µg/mL; in [3], over 100 µg/mL; in [4] it was 138 µg/mL (≈ 554 µM); in experiment [5] it was over 400 µg/mL; in [6], over 400 µg/mL; in experiment [7], over 400 µg/mL. The EC50 in experiment [8], in [9], in [10] and in experiment [11] was over 50 µg/mL in each case.
Consider `Nc1nc(NC2CC2)cc(=O)n1CCOCP(=O)(O)O`, for which the EC50 in experiment [2] was over 100 µg/mL; in experiment [3], over 100 µg/mL; in [5], over 16 µg/mL; in [6], over 16 µg/mL; in experiment [7], over 16 µg/mL; in experiment [8] it was over 50 µg/mL. Besides, the EC50 in experiment [9], in experiment [10] and in experiment [11] was over 50 µg/mL each time.
In the case of `CC(C)OP(=O)(COCCSc1cc(N)nc(N)n1)OC(C)C`, the EC50 in experiment [2] is 47 µg/mL (≈ 129 µM); in [3] it was 52 µg/mL (≈ 143 µM); in [5], over 400 µg/mL; in [6], over 400 µg/mL; in experiment [7] it was over 400 µg/mL; in [8], over 50 µg/mL. For the same compound, the EC50 in [9], in experiment [10] and in [11] was over 50 µg/mL throughout.
